Test results: ChEMBL document CHEMBL3526095, “Characterization of the in vitro and in vivo metabolism and disposition and cytochrome P450 inhibition/induction profile of saxagliptin in human” (Drug Metab Dispos, 2012); call rule not given here

How the values were obtained:
Hepatocyte [1] = assay: Induction of CYP2B6 mRNA expression in human hepatocytes assessed as bupropion hydroxylation up to 25 uM by LC-MS/MS analysis; format: ADME, cell-based
In short: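 Freshly isolated primary human hepatocytes from three donors were dosed once daily for 3 consecutive days at 0.2, 1, 5 and 25 µM, with 0.1% DMSO as vehicle control and phenobarbital 1000 µM as the CYP2B6 inducer control. Microsomes were then incubated with 250 µM bupropion at 0.02 mg/ml protein, and metabolite formed was measured by LC-MS/MS. Fold induction is relative to DMSO.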

Cytochrome P450 2C9 [2] = target: T1, Cytochrome P450 2C9 (Homo sapiens, UniProt P11712); assay: Inhibition of CYP2C9 in human liver microsomes assessed as paclitaxel 6alpha-hydroxylation preincubated for 15 mins by LC-MS/MS analysis in presence of NADPH; format: ADME; conditions: in the assay text read “tolbutamide hydroxylation” for “paclitaxel 6alpha-hydroxylation”
T1 sequence (P11712 whole entry): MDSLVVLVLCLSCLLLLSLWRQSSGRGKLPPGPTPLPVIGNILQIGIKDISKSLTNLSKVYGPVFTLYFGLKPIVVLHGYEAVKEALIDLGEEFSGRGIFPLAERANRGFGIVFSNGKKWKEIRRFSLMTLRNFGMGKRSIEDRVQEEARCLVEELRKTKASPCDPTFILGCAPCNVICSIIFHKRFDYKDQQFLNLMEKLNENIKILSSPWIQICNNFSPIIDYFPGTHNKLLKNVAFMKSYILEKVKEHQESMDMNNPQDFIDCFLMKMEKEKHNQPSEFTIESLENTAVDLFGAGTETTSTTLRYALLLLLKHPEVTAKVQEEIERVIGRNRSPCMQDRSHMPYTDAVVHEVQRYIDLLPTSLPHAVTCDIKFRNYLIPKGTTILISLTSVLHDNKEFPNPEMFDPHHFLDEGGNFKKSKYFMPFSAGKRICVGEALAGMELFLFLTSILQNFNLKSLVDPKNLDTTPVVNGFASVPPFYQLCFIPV
In short: (§1)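 Pooled HLM from 15 donors, probe substrate near its experimentally determined level, in 100 mM phosphate buffer pH 7.4 at 37°C. Saxagliptin tested at 0.1–50 µM, M2 at 0.1–200 µM. Direct inhibition: 3-min equilibration, then reaction started with 1 mM NADPH. Time-dependent inhibition: 15-min preincubation with or without NADPH, then substrate added.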

Cytochrome P450 2C19 [3] = target: T2, Cytochrome P450 2C19 (Homo sapiens, UniProt P33261); assay: Inhibition of CYP2C19 in human liver microsomes assessed as (S)-mephenytoin 4'-hydroxylation after 3 mins by LC-MS/MS analysis; format: ADME; in short: as §1
T2 sequence (P33261 whole entry): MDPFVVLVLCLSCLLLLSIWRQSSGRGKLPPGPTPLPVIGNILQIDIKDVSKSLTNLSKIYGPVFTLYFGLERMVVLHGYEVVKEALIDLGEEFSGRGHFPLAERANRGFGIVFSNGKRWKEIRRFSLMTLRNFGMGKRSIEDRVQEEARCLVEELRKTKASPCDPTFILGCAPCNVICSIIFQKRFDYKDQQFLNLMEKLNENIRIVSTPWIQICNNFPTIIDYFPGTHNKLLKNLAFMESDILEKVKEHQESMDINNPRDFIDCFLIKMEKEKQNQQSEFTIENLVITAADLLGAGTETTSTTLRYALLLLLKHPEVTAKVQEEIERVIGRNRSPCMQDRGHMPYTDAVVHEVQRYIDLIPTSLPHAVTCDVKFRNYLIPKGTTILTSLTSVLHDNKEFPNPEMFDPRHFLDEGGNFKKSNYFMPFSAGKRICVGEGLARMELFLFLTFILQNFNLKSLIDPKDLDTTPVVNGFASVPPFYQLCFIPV

Cytochrome P450 2E1 [4] = target: T3, Cytochrome P450 2E1 (Homo sapiens, UniProt P05181); assay: Inhibition of CYP2E1 in human liver microsomes assessed as chlorzoxazone 6-hydroxylation after 3 mins by LC-MS/MS analysis in presence of NADPH; format: ADME
T3 sequence (P05181 whole entry): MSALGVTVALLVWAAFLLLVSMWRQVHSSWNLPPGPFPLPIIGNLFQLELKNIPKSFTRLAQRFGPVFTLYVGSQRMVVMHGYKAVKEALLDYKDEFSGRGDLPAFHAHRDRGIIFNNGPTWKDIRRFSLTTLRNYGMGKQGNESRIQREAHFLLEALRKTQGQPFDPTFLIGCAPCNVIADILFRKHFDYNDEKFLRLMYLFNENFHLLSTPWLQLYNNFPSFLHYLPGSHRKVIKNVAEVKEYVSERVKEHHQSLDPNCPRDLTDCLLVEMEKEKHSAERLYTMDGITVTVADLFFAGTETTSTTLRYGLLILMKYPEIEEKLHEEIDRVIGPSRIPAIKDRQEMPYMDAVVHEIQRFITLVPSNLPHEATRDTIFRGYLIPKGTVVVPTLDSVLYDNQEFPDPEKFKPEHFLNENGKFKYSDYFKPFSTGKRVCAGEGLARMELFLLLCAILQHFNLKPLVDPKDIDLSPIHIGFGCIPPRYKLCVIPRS

Hepatocyte [5] = assay: Cytotoxicity against human hepatocytes assessed as change in morphological integrity up to 25 uM; format: cell-based
[6] = Drug metabolism in human assessed as parent compound level in urine at 50 mg, po after up to 168 hrs by LC-MS/MS analysis; format: ADME, organism-based; conditions: in vivo
In short: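 Single 50-mg oral solution dose of [14C]saxagliptin (91.5 µCi) given to healthy male subjects after a 10-h fast. Urine collected as 0–12 h and 12–24 h pools, then in 24-h intervals to 168 h. Saxagliptin and M2 measured by validated positive-ESI LC-MS/MS with MRM; urine standard curves 25–5000 ng/ml for saxagliptin and 50–10,000 ng/ml for M2.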

Cytochrome P450 2D6 [7] = target: T4, Cytochrome P450 2D6 (Homo sapiens, UniProt P10635); assay: Inhibition of CYP2D6 in human liver microsomes assessed as bufuralol 1'-hydroxylation after 3 mins by LC-MS/MS analysis; format: ADME
T4 sequence (P10635 whole entry): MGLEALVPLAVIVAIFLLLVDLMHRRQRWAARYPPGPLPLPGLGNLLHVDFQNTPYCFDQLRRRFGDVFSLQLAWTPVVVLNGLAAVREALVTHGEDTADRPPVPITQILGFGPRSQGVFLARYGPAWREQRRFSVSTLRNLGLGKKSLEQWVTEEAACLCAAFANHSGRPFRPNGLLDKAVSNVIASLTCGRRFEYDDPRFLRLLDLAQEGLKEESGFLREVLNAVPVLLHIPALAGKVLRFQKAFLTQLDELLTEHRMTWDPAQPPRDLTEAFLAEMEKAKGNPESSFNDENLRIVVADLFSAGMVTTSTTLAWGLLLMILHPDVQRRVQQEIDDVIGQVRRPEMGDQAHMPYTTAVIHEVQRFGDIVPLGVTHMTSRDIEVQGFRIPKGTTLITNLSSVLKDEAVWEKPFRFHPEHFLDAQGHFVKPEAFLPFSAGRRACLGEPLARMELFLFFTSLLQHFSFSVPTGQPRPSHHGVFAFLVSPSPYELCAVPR

Cytochrome P450 2C8 [8] = target: T5, Cytochrome P450 2C8 (Homo sapiens, UniProt P10632); assay: Inhibition of CYP2C8 in human liver microsomes assessed as paclitaxel 6alpha-hydroxylation preincubated for 15 mins by LC-MS/MS analysis in presence of NADPH; format: ADME; in short: as §1
T5 sequence (P10632 whole entry): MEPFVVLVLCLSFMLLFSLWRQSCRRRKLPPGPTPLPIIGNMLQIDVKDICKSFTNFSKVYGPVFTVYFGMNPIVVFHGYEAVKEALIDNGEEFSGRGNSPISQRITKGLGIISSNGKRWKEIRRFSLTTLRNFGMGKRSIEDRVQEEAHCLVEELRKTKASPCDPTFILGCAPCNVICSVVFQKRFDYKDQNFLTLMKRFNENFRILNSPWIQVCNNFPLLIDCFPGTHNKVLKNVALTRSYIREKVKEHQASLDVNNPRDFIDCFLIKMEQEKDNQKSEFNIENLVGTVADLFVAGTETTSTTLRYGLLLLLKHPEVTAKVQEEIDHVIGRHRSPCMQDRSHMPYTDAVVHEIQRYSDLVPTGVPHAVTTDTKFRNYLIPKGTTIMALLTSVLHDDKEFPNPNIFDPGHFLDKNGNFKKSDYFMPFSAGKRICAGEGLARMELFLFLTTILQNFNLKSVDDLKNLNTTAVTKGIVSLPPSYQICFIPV

Cytochrome P450 2D6 [9] = target: T4, Cytochrome P450 2D6; assay: Inhibition of CYP2D6 in human liver microsomes assessed as bufuralol 1'-hydroxylation preincubated for 15 mins by LC-MS/MS analysis; format: ADME
In short: (§2)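 Time-dependent format. Pooled human liver microsomes (15 donors) were preincubated 15 min at 37°C with test compound, with and without 1 mM NADPH. The probe substrate was then added at the same concentration as in the direct assay.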

Cytochrome P450 2C19 [10] = target: T2, Cytochrome P450 2C19; assay: Inhibition of CYP2C19 in human liver microsomes assessed as (S)-mephenytoin 4'-hydroxylation preincubated for 15 mins by LC-MS/MS analysis; format: ADME; in short: as §1
Cytochrome P450 2B6 [11] = target: T6, Cytochrome P450 2B6 (Homo sapiens, UniProt P20813); assay: Inhibition of CYP2B6 in human liver microsomes assessed as bupropion hydroxylation preincubated for 15 mins by LC-MS/MS analysis in presence of NADPH; format: ADME; in short: as §1
T6 sequence (P20813 whole entry): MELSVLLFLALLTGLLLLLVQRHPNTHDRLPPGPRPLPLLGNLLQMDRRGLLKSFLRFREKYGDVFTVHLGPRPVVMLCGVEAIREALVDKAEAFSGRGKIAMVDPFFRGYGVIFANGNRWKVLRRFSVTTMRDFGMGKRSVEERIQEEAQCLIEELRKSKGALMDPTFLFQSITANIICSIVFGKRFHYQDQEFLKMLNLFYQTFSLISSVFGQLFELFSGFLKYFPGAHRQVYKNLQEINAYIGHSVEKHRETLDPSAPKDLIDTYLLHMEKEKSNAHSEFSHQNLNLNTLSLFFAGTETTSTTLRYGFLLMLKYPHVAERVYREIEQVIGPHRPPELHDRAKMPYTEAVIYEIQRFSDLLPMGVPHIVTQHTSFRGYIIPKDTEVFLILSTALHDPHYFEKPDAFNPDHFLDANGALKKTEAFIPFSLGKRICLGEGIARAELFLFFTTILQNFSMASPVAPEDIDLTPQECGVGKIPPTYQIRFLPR

Cytochrome P450 2C8 [12] = target: T5, Cytochrome P450 2C8; assay: Inhibition of CYP2C8 in human liver microsomes assessed as paclitaxel 6alpha-hydroxylation after 3 mins by LC-MS/MS analysis in presence of NADPH; format: ADME; in short: as §1
Cytochrome P450 2E1 [13] = target: T3, Cytochrome P450 2E1; assay: Inhibition of CYP2E1 in human liver microsomes assessed as chlorzoxazone 6-hydroxylation preincubated for 15 mins by LC-MS/MS analysis in presence of NADPH; format: ADME; in short: as §2
Cytochrome P450 2C9 [14] = target: T1, Cytochrome P450 2C9; assay: Inhibition of CYP2C9 in human liver microsomes assessed as paclitaxel 6alpha-hydroxylation after 3 mins by LC-MS/MS analysis in presence of NADPH; format: ADME; conditions: in the assay text read “tolbutamide hydroxylation” for “paclitaxel 6alpha-hydroxylation”; in short: as §1
Cytochrome P450 2B6 [15] = target: T6, Cytochrome P450 2B6; assay: Inhibition of CYP2B6 in human liver microsomes assessed as bupropion hydroxylation after 3 mins by LC-MS/MS analysis in presence of NADPH; format: ADME; in short: as §1
Hepatocyte [16] = assay: Cytotoxicity against human hepatocytes up to 100 uM by lactate dehydrogenase assay; format: cell-based
Hepatocyte [17] = assay: Cytotoxicity against human hepatocytes assessed as change in morphological integrity up to 100 uM; format: cell-based
Cytochrome P450 3A4 = Cytochrome P450 3A4 (Homo sapiens, UniProt P08684); assay: Inhibition of CYP3A4 in human liver microsomes assessed as testosterone 6beta-hydroxylation preincubated for 15 mins by LC-MS/MS analysis in presence of NADPH; format: ADME
Sequence of Cytochrome P450 3A4 (P08684 whole entry): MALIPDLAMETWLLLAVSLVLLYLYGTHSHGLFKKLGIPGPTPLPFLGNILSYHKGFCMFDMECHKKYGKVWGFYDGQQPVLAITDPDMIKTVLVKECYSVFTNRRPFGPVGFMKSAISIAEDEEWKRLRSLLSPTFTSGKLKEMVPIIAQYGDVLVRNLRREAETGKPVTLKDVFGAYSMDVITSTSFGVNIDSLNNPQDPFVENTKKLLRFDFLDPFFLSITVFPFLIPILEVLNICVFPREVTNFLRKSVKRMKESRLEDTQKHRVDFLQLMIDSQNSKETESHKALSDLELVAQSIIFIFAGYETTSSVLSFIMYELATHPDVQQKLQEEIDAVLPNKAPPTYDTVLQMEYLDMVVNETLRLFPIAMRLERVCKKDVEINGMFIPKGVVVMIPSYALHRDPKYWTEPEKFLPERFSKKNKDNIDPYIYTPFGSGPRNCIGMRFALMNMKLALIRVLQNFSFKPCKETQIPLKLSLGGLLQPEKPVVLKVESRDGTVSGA

| SMILES | Activity (Hepatocyte [1]) | IC50 (Cytochrome P450 2C9 [2]) [µM] | IC50 (Cytochrome P450 2C19 [3]) [µM] | IC50 (Cytochrome P450 2E1 [4]) [µM] | Activity (Hepatocyte [5]) | Drug metabolism [6] | IC50 (Cytochrome P450 2D6 [7]) [µM] | IC50 (Cytochrome P450 2C8 [8]) [µM] | IC50 (Cytochrome P450 2D6 [9]) [µM] | IC50 (Cytochrome P450 2C19 [10]) [µM] | IC50 (Cytochrome P450 2B6 [11]) [µM] | IC50 (Cytochrome P450 2C8 [12]) [µM] | IC50 (Cytochrome P450 2E1 [13]) [µM] | IC50 (Cytochrome P450 2C9 [14]) [µM] | IC50 (Cytochrome P450 2B6 [15]) [µM] | Activity (Hepatocyte [16]) | Activity (Hepatocyte [17]) | IC50 (Cytochrome P450 3A4) [µM] |
| --- | --- | --- | --- | --- | --- | --- | --- | --- | --- | --- | --- | --- | --- | --- | --- | --- | --- | --- |
| N#C[C@@H]1C[C@@H]2C[C@@H]2N1C(=O)[C@@H](N)C12CC3CC(CC(O)(C3)C1)C2 [SAXAGLIPTIN ANHYDROUS] | Not Active | > 50 | > 50 | > 50 | Non-toxic | metabolite_detected | > 50 | > 50 | > 50 | > 50 | > 50 | > 50 | > 50 | > 50 | > 50 |  |  |  |
| N#C[C@@H]1C[C@@H]2C[C@@H]2N1C(=O)[C@@H](N)C12CC3CC(O)(CC(O)(C3)C1)C2 |  | > 200 | > 200 | > 200 |  |  | > 200 | > 200 | > 200 | > 200 | > 200 | > 200 | > 200 | > 200 | > 200 | Non-toxic | Non-toxic | > 200 |
